Assays:
Rattus norvegicus [1] = assay: Urinary osmolality from urine collected from rat at 3 mg/kg; assay type: functional
Summary of the method: (§1)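 Conscious rats with free access to water before and during the test, given compound in 20% DMSO in aqueous 2.5% preboiled starch (compound first dissolved in DMSO). Urine volume over 4 h and urinary osmolality (mOsm/kg) measured.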

Rattus norvegicus [2] = assay: Urine volume collected after 3 mg/kg of drug administration into 2 rats.
Rattus norvegicus [3] = assay: Urinary osmolality from urine collected from rat at 10 mg/kg; assay type: functional; summary of the method: as §1
Rattus norvegicus [4] = assay: Urine volume collected after 10 mg/kg of drug administration into 2 rats.; assay type: functional
Summary of the method: (§2)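 Conscious rats with water access before but not during the test. Given AVP 0.4 μg/kg ip in peanut oil, then deionized water 30 mL/kg by gavage 20 min later, then vehicle or compound 20 min after that. Vehicle was 20% DMSO in 2.5% preboiled starch. Urine volume over 4 h and osmolality measured.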

[5] = biological target: Vasopressin receptor (Rattus norvegicus) (UniProt P48974+P30560+Q00788); assay: Relative affinity for rat vasopressin receptors V1a and V2; assay type: protein assay
Vasopressin V2 receptor [6] = biological target: Vasopressin V2 receptor (Rattus norvegicus, UniProt Q00788); assay: Displacement of [3H]AVP from vasopressin V2 receptor of rat kidney medulla.
Homo sapiens = species on record: Homo sapiens; assay: Relative affinity for human vasopressin receptors V1a and V2
Summary of the method: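 Ratio from IC50 values: V1a by displacement of 3H-AVP or 3H-[d(CH2)5 1Tyr(Me)2,Arg8]-AVP from human platelet membranes; V2 by displacement of 3H-AVP from membranes of murine fibroblast LV2 cells expressing human V2 receptors.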

Vasopressin V1a receptor [7] = biological target: Vasopressin V1a receptor (Homo sapiens, UniProt P37288); assay: Displacement of [3H]AVP from vasopressin receptor (V1a) from human platelet membranes.
Summary of the method: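 Membranes from human platelets; displacement of specific binding of 3H-AVP or 3H-[d(CH2)5 1Tyr(Me)2,Arg8]-AVP at V1a sites. IC50 given as group mean ± SEM where two or three separate determinations were made.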

Vasopressin V2 receptor [8] = biological target: Vasopressin V2 receptor (Homo sapiens, UniProt P30518); assay: Displacement of [3H]AVP from human V2 receptor expressed in murine fibroblast cell line (LV2) membranes; assay type: cell-based
Summary of the method: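 Membranes from murine fibroblast line LV2 expressing human V2 receptors; displacement of specific 3H-AVP binding. IC50 given as group mean ± SEM where two or three separate determinations were made.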

Rattus norvegicus [9] = assay: Urinary osmolality from urine collected from rat at 10 mg/kg
Rattus norvegicus [10] = assay: Urine volume collected after 10 mg/kg of drug administration into 3 rats.; assay type: functional; summary of the method: as §2
Rattus norvegicus [11] = assay: Urine volume collected after 10 mg/kg of drug administration into 4 rats.; assay type: functional; summary of the method: as §2
Vasopressin V1a receptor [12] = biological target: Vasopressin V1a receptor (Rattus norvegicus, UniProt P30560); assay: Displacement of (Phe-3,4,5-H) Vasopressin from V1a receptor from rat liver membranes.; assay type: cell membranes, Membrane
Rattus norvegicus [13] = assay: Urine volume collected after 1 mg/kg of drug administration into 8 rats. (Conscious rats free access to water before but not during the experiment).; assay type: functional; summary of the method: as §2
Rattus norvegicus [14] = assay: Urinary osmolality from urine collected from rat at 1 mg/kg; assay type: functional; summary of the method: as §1
Rattus norvegicus [15] = assay: Urinary osmolality from urine collected from rat at 3 mg/kg in second experiment; assay type: functional; summary of the method: as §2
Rattus norvegicus [16] = assay: Urine volume collected after 10 mg/kg of drug administration into 6 rats.; assay type: functional; summary of the method: as §2
Rattus norvegicus [17] = assay: Urine volume collected after 3 mg/kg of drug administration into 15 rats; assay type: functional; summary of the method: as §1
Rattus norvegicus [18] = assay: Urinary osmolality from urine collected from rat at 1 mg/kg in second experiment; assay type: functional; summary of the method: as §2
Rattus norvegicus [19] = assay: Urine volume collected after 1 mg/kg of drug administration into 6 rats; assay type: functional; summary of the method: as §1
Rattus norvegicus [20] = assay: Urine volume collected after 10 mg/kg of drug administration into 13 rats. (Conscious rats free access to water before and after during the experiment); assay type: functional; summary of the method: as §1
Rattus norvegicus [21] = assay: Urinary osmolality from urine collected from rat at 10 mg/kg in second experiment; assay type: functional; summary of the method: as §2
Rattus norvegicus [22] = assay: Urine volume collected after 3 mg/kg of drug administration into 10 rat; assay type: functional; summary of the method: as §2

Chain of Vasopressin V2 receptor (Homo sapiens, UniProt P30518) (P30518 whole entry): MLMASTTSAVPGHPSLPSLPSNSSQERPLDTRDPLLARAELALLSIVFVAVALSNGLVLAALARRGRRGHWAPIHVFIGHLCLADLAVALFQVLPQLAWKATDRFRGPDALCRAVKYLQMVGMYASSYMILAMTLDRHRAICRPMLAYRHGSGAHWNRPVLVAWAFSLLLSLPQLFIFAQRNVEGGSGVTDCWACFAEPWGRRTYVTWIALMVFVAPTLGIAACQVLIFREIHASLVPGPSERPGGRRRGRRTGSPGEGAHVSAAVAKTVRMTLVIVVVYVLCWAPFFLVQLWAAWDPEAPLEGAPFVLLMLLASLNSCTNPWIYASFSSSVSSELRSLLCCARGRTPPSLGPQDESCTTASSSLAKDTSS
Chain of Vasopressin V1a receptor (Rattus norvegicus, UniProt P30560) (P30560 whole entry): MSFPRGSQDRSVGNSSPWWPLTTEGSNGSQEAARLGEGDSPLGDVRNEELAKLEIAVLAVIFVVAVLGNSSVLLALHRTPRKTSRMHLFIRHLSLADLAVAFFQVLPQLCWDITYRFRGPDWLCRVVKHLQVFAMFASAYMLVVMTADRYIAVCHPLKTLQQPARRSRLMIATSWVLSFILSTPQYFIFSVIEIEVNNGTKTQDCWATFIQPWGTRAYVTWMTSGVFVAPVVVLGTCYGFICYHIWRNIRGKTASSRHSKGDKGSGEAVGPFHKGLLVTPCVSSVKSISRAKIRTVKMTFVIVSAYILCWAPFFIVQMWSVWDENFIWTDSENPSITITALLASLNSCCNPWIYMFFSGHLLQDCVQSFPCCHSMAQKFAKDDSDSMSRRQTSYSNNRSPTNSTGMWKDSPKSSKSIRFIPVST
Chain of Vasopressin V1a receptor (Homo sapiens, UniProt P37288) (P37288 whole entry): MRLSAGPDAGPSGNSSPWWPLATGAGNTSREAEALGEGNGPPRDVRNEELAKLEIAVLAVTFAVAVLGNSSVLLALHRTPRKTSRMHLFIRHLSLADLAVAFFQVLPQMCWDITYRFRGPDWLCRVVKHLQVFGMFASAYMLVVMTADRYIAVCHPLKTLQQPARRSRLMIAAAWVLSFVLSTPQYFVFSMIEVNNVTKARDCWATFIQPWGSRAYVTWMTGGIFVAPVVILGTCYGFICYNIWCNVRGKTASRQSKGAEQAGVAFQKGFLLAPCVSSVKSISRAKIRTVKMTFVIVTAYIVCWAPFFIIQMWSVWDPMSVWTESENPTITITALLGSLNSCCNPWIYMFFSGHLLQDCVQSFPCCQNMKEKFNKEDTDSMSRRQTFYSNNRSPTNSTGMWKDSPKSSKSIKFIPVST
Chain of Vasopressin V2 receptor (Rattus norvegicus, UniProt Q00788) (Q00788 whole entry): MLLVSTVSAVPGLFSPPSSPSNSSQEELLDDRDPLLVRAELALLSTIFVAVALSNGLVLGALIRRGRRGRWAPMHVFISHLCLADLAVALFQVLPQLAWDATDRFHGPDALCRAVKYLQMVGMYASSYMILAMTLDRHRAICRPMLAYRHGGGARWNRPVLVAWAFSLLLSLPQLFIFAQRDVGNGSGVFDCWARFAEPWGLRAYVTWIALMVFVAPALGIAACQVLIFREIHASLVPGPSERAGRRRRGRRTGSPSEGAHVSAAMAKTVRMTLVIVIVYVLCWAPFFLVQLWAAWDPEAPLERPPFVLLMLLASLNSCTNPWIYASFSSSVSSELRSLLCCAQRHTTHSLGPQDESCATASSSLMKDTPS

Compound: Cc1ccccc1C(=O)Nc1ccc(C(=O)N2CCCC(N(C)C)c3ccccc32)cc1 (stereo unspecified) [MOZAVAPTAN]
- Osmolality (Rattus norvegicus [1]): 850 mOsmol kg-1
- Urine volume (Rattus norvegicus [2]): 10 ml 4hr-1
- Osmolality (Rattus norvegicus [3]): 352 mOsmol kg-1
- Urine volume (Rattus norvegicus [4]): 23 ml 4hr-1

Compound: Cc1c(F)cccc1C(=O)Nc1ccc(C(=O)N2Cc3cccn3Cc3ccccc32)cc1
- Selectivity [5]: 7

Compound: Cc1ccccc1C(=O)Nc1ccc(C(=O)N2Cc3cccn3Cc3ccccc32)cc1
- Selectivity [5]: 9
- IC50 (Vasopressin V2 receptor [6]): 4.1 nM

Compound: O=C(Nc1ccc(C(=O)N2Cc3cccn3Cc3ccccc32)c(Cl)c1)c1cccc(C(F)(F)F)c1F
- Selectivity (Homo sapiens): 530
- IC50 (Vasopressin V1a receptor [7]): 4400 nM
- IC50 (Vasopressin V2 receptor [8]): 8.3 nM
- Osmolality (Rattus norvegicus [3]): 635 mOsmol kg-1
- Urine volume (Rattus norvegicus [4]): 10 ml 4hr-1

Compound: O=C(Nc1ccc(C(=O)N2Cc3cccn3Cc3ccccc32)cc1)c1ccc(F)cc1Cl
- Selectivity (Homo sapiens): 2
- IC50 (Vasopressin V1a receptor [7]): 6.3 nM

Compound: Cc1cccc(C(=O)Nc2ccc(C(=O)N3Cc4cccn4Cc4ccccc43)c(Cl)c2)c1C
- Selectivity (Homo sapiens): 860
- Osmolality (Rattus norvegicus [9]): 557 mOsmol kg-1
- IC50 (Vasopressin V2 receptor [8]): 0.5 nM

Compound: O=C(Nc1ccc(C(=O)N2Cc3cccn3Cc3ccccc32)cc1)c1ccc(Cl)cc1Cl
- Selectivity [5]: 7
- Selectivity (Homo sapiens): 5
- IC50 (Vasopressin V1a receptor [7]): 15 nM
- IC50 (Vasopressin V2 receptor [6]): 3.1 nM
- IC50 (Vasopressin V2 receptor [8]): 3.2 nM

Compound: Cc1c(F)cccc1C(=O)Nc1ccc(C(=O)N2Cc3cccn3Cc3ccccc32)c(Cl)c1
- Selectivity (Homo sapiens): 284
- IC50 (Vasopressin V1a receptor [7]): 540 nM
- Osmolality (Rattus norvegicus [9]): 473 mOsmol kg-1
- Urine volume (Rattus norvegicus [10]): 17 ml 4hr-1
- IC50 (Vasopressin V2 receptor [8]): 1.9 nM

Compound: O=C(Nc1ccc(C(=O)N2Cc3cccn3Cc3ccccc32)c(Cl)c1)c1ccc(Cl)cc1Cl
- Selectivity [5]: 5
- Urine volume (Rattus norvegicus [11]): 14 ml 4hr-1
- Selectivity (Homo sapiens): 320
- IC50 (Vasopressin V1a receptor [7]): 640 nM
- Osmolality (Rattus norvegicus [9]): 507 mOsmol kg-1
- IC50 (Vasopressin V2 receptor [8]): 2 nM

Compound: Cc1ccc(F)cc1C(=O)Nc1ccc(C(=O)N2Cc3cccn3Cc3ccccc32)cc1Cl
- Selectivity (Homo sapiens): 6
- IC50 (Vasopressin V1a receptor [7]): 25 nM

Compound: O=C(Nc1ccc(C(=O)N2Cc3cccn3Cc3ccccc32)cc1)c1ccccc1Cl
- Selectivity [5]: 2
- IC50 (Vasopressin V2 receptor [6]): 4.6 nM

Compound: COc1cc(Cl)ccc1C(=O)Nc1ccc(C(=O)N2Cc3cccn3Cc3ccccc32)cc1
- Selectivity [5]: 2
- IC50 (Vasopressin V1a receptor [12]): 33 nM
- IC50 (Vasopressin V2 receptor [6]): 16 nM

Compound: Cc1ccc(F)cc1C(=O)Nc1ccc(C(=O)N2Cc3cccn3Cc3ccccc32)cc1
- IC50 (Vasopressin V1a receptor [7]): 20 nM
- IC50 (Vasopressin V2 receptor [8]): 1.5 nM

Compound: Cc1cccc(C(=O)Nc2ccc(C(=O)N3Cc4cccn4Cc4ccccc43)cc2)c1C
- Selectivity [5]: 6

Compound: O=C(Nc1ccc(C(=O)N2Cc3cccn3Cc3ccccc32)cc1)c1ccccc1C(F)(F)F
- Selectivity [5]: 3
- IC50 (Vasopressin V2 receptor [6]): 10.2 nM

Compound: Cc1cc(C(=O)N2Cc3cccn3Cc3ccccc32)ccc1NC(=O)c1ccc(Cl)cc1Cl
- Selectivity [5]: 4
- IC50 (Vasopressin V1a receptor [12]): 33 nM
- IC50 (Vasopressin V2 receptor [6]): 8 nM

Compound: COc1cc(C(=O)N2Cc3cccn3Cc3ccccc32)ccc1NC(=O)c1ccc(Cl)cc1Cl
- Selectivity (Homo sapiens): 17

Compound: Cc1ccc(F)cc1C(=O)Nc1ccc(C(=O)N2Cc3cccn3Cc3ccccc32)c(Cl)c1 [LIXIVAPTAN]
- Selectivity [5]: 148
- Urine volume (Rattus norvegicus [13]): 14 ml 4hr-1
- Osmolality (Rattus norvegicus [14]): 393 mOsmol kg-1
- Osmolality (Rattus norvegicus [1]): 222 mOsmol kg-1
- Osmolality (Rattus norvegicus [15]): 366 mOsmol kg-1
- IC50 (Vasopressin V1a receptor [12]): 340 nM
- Selectivity (Homo sapiens): 192
- IC50 (Vasopressin V1a receptor [7]): 230 nM
- Urine volume (Rattus norvegicus [16]): 37 ml 4hr-1
- Urine volume (Rattus norvegicus [17]): 38 ml 4hr-1
- Osmolality (Rattus norvegicus [18]): 629 mOsmol kg-1
- Urine volume (Rattus norvegicus [19]): 24 ml 4hr-1
- IC50 (Vasopressin V2 receptor [8]): 1.2 nM
- Osmolality (Rattus norvegicus [3]): 188 mOsmol kg-1
- Urine volume (Rattus norvegicus [20]): 43 ml 4hr-1
- Osmolality (Rattus norvegicus [21]): 302 mOsmol kg-1
- Urine volume (Rattus norvegicus [22]): 30 ml 4hr-1

Compound: COc1ccccc1C(=O)Nc1ccc(C(=O)N2Cc3cccn3Cc3ccccc32)cc1
- Selectivity [5]: 2

Compound: COc1cc(NC(=O)c2cc(F)ccc2C)ccc1C(=O)N1Cc2cccn2Cc2ccccc21
- Selectivity (Homo sapiens): 8
- IC50 (Vasopressin V2 receptor [8]): 2 nM

Compound: Cc1ccccc1C(=O)Nc1ccc(C(=O)N2Cc3cccn3Cc3ccccc32)c(Cl)c1
- Selectivity [5]: 12
- Selectivity (Homo sapiens): 59
- IC50 (Vasopressin V1a receptor [7]): 59 nM
- IC50 (Vasopressin V2 receptor [8]): 1 nM

Compound: O=C(Nc1ccc(C(=O)N2Cc3cccn3Cc3ccccc32)c(Cl)c1)c1ccc(F)cc1Cl
- Selectivity (Homo sapiens): 53
- IC50 (Vasopressin V1a receptor [7]): 37 nM
- IC50 (Vasopressin V2 receptor [8]): 0.7 nM

Compound: Cc1ccc(C)c(C(=O)Nc2ccc(C(=O)N3Cc4cccn4Cc4ccccc43)c(Cl)c2)c1
- Selectivity (Homo sapiens): 81
- IC50 (Vasopressin V2 receptor [8]): 4.2 nM

Compound: Cc1ccc(F)cc1C(=O)Nc1ccc(C(=O)N2Cc3cccn3Cc3ccccc32)c(C)c1
- Selectivity (Homo sapiens): 80
- IC50 (Vasopressin V1a receptor [7]): 120 nM
- IC50 (Vasopressin V2 receptor [8]): 2.1 nM
